Where “and” joins values, the source holds several entries; their conditions need not be identical. Identical values can stand only once.
System: U2OS
Assay: Multiplex assay against U2OS
Format: toxicity, cell-based
Settings: human
Outline: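 Phenotypes for tubulin, mitochondrial mass and membrane permeability are expressed as per cents of healthy-nucleus cells. Cells were stained live at seeding with Hoechst33342, BioTracker Green Microtubule Cytoskeleton Dye, MitoTracker Red and Annexin V Alexa Fluor 680, then imaged after compound addition on a CQ1 microscope at 37°C and 5% CO2. Machine-learning gating in CellPathfinder separated Hoechst high-intensity objects from normal cells, divided normal cells by nuclear state (healthy, pyknosed, fragmented) and divided pyknosed cells into mitotic or apoptotic.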

[1] = 12 h, 1 µM, compound concentration 1 uM, replicate 1
[2] = 12 h, 1 µM, compound concentration 1 uM, replicate 2
[3] = 12 h, 10 µM, compound concentration 10 uM, replicate 1
[4] = 12 h, 10 µM, compound concentration 10 uM, replicate 2
[5] = 24 h, 1 µM, compound concentration 1 uM, replicate 1
[6] = 24 h, 1 µM, compound concentration 1 uM, replicate 2
[7] = 24 h, 10 µM, compound concentration 10 uM, replicate 1
[8] = 24 h, 10 µM, compound concentration 10 uM, replicate 2
[9] = 48 h, 10 µM, compound concentration 10 uM, replicate 1
[10] = 48 h, 10 µM, compound concentration 10 uM, replicate 2

SMILES: C[C@@]1(C(=O)Nc2ccc(F)nc2)CCCN1c1nc(Nc2cc(C3CC3)n[nH]2)c2cccn2n1 [BMS-754807]
- Population Apoptotic (%) [1]: 25%
- Population Fragmented Nuclei (%) [1]: 8%
- Population Healthy Nuclei (%) [1]: 75%
- Population Hoechst High Intensity Objects (%) [1]: 4%
- Population Membrane Permeable-Phenotype (%) [1]: 61%
- Population Mitochondria Different-Phenotype (%) [1]: 10%
- Population Mitotic Cells (%) [1]: 74%
- Population Normal (%) [1]: 95%
- Population Pyknosed Nuclei (%) [1]: 15%
- Population Tubulin-Different-Phenotype (%) [1]: 78%
- Total Cell Count [1]: 181
- Population Apoptotic (%) [2]: 16%
- Population Fragmented Nuclei (%) [2]: 36%
- Population Healthy Nuclei (%) [2]: 56%
- Population Hoechst High Intensity Objects (%) [2]: 27%
- Population Membrane Permeable-Phenotype (%) [2]: 45%
- Population Mitochondria Different-Phenotype (%) [2]: 25%
- Population Mitotic Cells (%) [2]: 83%
- Population Normal (%) [2]: 72%
- Population Pyknosed Nuclei (%) [2]: 7%
- Population Tubulin-Different-Phenotype (%) [2]: 62%
- Total Cell Count [2]: 117
- Population Apoptotic (%) [3]: 41% and 56%
- Population Fragmented Nuclei (%) [3]: 10% and 4%
- Population Healthy Nuclei (%) [3]: 65% and 86%
- Population Hoechst High Intensity Objects (%) [3]: 6% and 2%
- Population Membrane Permeable-Phenotype (%) [3]: 6% and 9%
- Population Mitochondria Different-Phenotype (%) [3]: 71% and 27%
- Population Mitotic Cells (%) [3]: 58% and 43%
- Population Normal (%) [3]: 93% and 97%
- Population Pyknosed Nuclei (%) [3]: 24% and 8%
- Total Cell Count [3]: 191 and 183
- Population Apoptotic (%) [4]: 33%
- Population Fragmented Nuclei (%) [4]: 15% and 11%
- Population Healthy Nuclei (%) [4]: 58% and 80%
- Population Hoechst High Intensity Objects (%) [4]: 13% and 9%
- Population Membrane Permeable-Phenotype (%) [4]: 22% and 16%
- Population Mitochondria Different-Phenotype (%) [4]: 70% and 40%
- Population Mitotic Cells (%) [4]: 66%
- Population Normal (%) [4]: 86% and 90%
- Total Cell Count [4]: 53 and 85
- Population Apoptotic (%) [5]: 38%
- Population Fragmented Nuclei (%) [5]: 15%
- Population Healthy Nuclei (%) [5]: 60%
- Population Hoechst High Intensity Objects (%) [5]: 4%
- Population Membrane Permeable-Phenotype (%) [5]: 63%
- Population Mitochondria Different-Phenotype (%) [5]: 32%
- Population Mitotic Cells (%) [5]: 61%
- Population Normal (%) [5]: 95%
- Population Pyknosed Nuclei (%) [5]: 24%
- Population Tubulin-Different-Phenotype (%) [5]: 78%
- Total Cell Count [5]: 181
- Population Apoptotic (%) [6]: 40%
- Population Fragmented Nuclei (%) [6]: 41%
- Population Healthy Nuclei (%) [6]: 47%
- Population Hoechst High Intensity Objects (%) [6]: 20%
- Population Membrane Permeable-Phenotype (%) [6]: 41%
- Population Mitochondria Different-Phenotype (%) [6]: 30%
- Population Mitotic Cells (%) [6]: 60%
- Population Normal (%) [6]: 79%
- Population Pyknosed Nuclei (%) [6]: 10%
- Population Tubulin-Different-Phenotype (%) [6]: 51%
- Total Cell Count [6]: 114
- Population Apoptotic (%) [7]: 28% and 49%
- Population Fragmented Nuclei (%) [7]: 11% and 15%
- Population Healthy Nuclei (%) [7]: 76% and 54%
- Population Hoechst High Intensity Objects (%) [7]: 5% and 8%
- Population Membrane Permeable-Phenotype (%) [7]: 11% and 8%
- Population Mitochondria Different-Phenotype (%) [7]: 51% and 74%
- Population Mitotic Cells (%) [7]: 71% and 50%
- Population Normal (%) [7]: 94% and 91%
- Population Pyknosed Nuclei (%) [7]: 11% and 30%
- Total Cell Count [7]: 187 and 184
- Population Fragmented Nuclei (%) [8]: 17% and 12%
- Population Healthy Nuclei (%) [8]: 47% and 74%
- Population Hoechst High Intensity Objects (%) [8]: 9% and 11%
- Population Membrane Permeable-Phenotype (%) [8]: 22%
- Population Mitochondria Different-Phenotype (%) [8]: 59% and 45%
- Population Mitotic Cells (%) [8]: 62% and 90%
- Population Normal (%) [8]: 90% and 88%
- Population Pyknosed Nuclei (%) [8]: 34% and 12%
- Population Tubulin-Different-Phenotype (%) [8]: 77% and 28%
- Total Cell Count [8]: 51 and 89
- Population Apoptotic (%) [9]: 72%
- Population Fragmented Nuclei (%) [9]: 26%
- Population Healthy Nuclei (%) [9]: 21%
- Population Hoechst High Intensity Objects (%) [9]: 11%
- Population Membrane Permeable-Phenotype (%) [9]: 13%
- Population Mitochondria Different-Phenotype (%) [9]: 75%
- Population Mitotic Cells (%) [9]: 27%
- Population Normal (%) [9]: 88%
- Population Pyknosed Nuclei (%) [9]: 52%
- Population Tubulin-Different-Phenotype (%) [9]: 88%
- Total Cell Count [9]: 193
- Population Apoptotic (%) [10]: 66%
- Population Fragmented Nuclei (%) [10]: 25%
- Population Healthy Nuclei (%) [10]: 30%
- Population Hoechst High Intensity Objects (%) [10]: 20%
- Population Membrane Permeable-Phenotype (%) [10]: 91%
- Population Mitochondria Different-Phenotype (%) [10]: 83%
- Population Mitotic Cells (%) [10]: 33%
- Population Normal (%) [10]: 80%
- Population Pyknosed Nuclei (%) [10]: 45%
- Population Tubulin-Different-Phenotype (%) [10]: 91%
- Total Cell Count [10]: 50

SMILES: C=CC(=O)Nc1cc2c(Nc3ccc(F)c(Cl)c3)ncnc2cc1OCCCN1CCOCC1.Cl.Cl [CANERTINIB DIHYDROCHLORIDE]
- Population Apoptotic (%) [1]: 91%
- Population Fragmented Nuclei (%) [1]: 16%
- Population Healthy Nuclei (%) [1]: 0%
- Population Hoechst High Intensity Objects (%) [1]: 5%
- Population Membrane Permeable-Phenotype (%) [1]: 0%
- Population Mitochondria Different-Phenotype (%) [1]: 100%
- Population Mitotic Cells (%) [1]: 8%
- Population Normal (%) [1]: 94%
- Population Pyknosed Nuclei (%) [1]: 83%
- Population Tubulin-Different-Phenotype (%) [1]: 100%
- Total Cell Count [1]: 137
- Population Apoptotic (%) [2]: 95%
- Population Fragmented Nuclei (%) [2]: 10%
- Population Healthy Nuclei (%) [2]: 4%
- Population Hoechst High Intensity Objects (%) [2]: 20%
- Population Membrane Permeable-Phenotype (%) [2]: 100%
- Population Mitotic Cells (%) [2]: 5%
- Population Normal (%) [2]: 79%
- Population Pyknosed Nuclei (%) [2]: 85%
- Total Cell Count [2]: 88
- Population Apoptotic (%) [3]: 22%
- Population Fragmented Nuclei (%) [3]: 5%
- Population Healthy Nuclei (%) [3]: 87%
- Population Hoechst High Intensity Objects (%) [3]: 2%
- Population Membrane Permeable-Phenotype (%) [3]: 38%
- Population Mitochondria Different-Phenotype (%) [3]: 11%
- Population Mitotic Cells (%) [3]: 77%
- Population Normal (%) [3]: 97%
- Population Pyknosed Nuclei (%) [3]: 6%
- Population Tubulin-Different-Phenotype (%) [3]: 17%
- Total Cell Count [3]: 142
- Population Apoptotic (%) [4]: 33%
- Population Fragmented Nuclei (%) [4]: 12%
- Population Healthy Nuclei (%) [4]: 81%
- Population Hoechst High Intensity Objects (%) [4]: 10%
- Population Membrane Permeable-Phenotype (%) [4]: 24%
- Population Mitochondria Different-Phenotype (%) [4]: 22%
- Population Mitotic Cells (%) [4]: 66%
- Population Normal (%) [4]: 89%
- Population Pyknosed Nuclei (%) [4]: 5%
- Population Tubulin-Different-Phenotype (%) [4]: 14%
- Total Cell Count [4]: 122
- Population Apoptotic (%) [5]: 99%
- Population Fragmented Nuclei (%) [5]: 8%
- Population Healthy Nuclei (%) [5]: 4%
- Population Hoechst High Intensity Objects (%) [5]: 13%
- Population Membrane Permeable-Phenotype (%) [5]: 100%
- Population Mitochondria Different-Phenotype (%) [5]: 100%
- Population Mitotic Cells (%) [5]: 0%
- Population Normal (%) [5]: 86%
- Population Pyknosed Nuclei (%) [5]: 87%
- Population Tubulin-Different-Phenotype (%) [5]: 100%
- Total Cell Count [5]: 137
- Population Apoptotic (%) [6]: 100%
- Population Fragmented Nuclei (%) [6]: 14%
- Population Healthy Nuclei (%) [6]: 5%
- Population Hoechst High Intensity Objects (%) [6]: 21%
- Population Normal (%) [6]: 78%
- Population Pyknosed Nuclei (%) [6]: 79%
- Total Cell Count [6]: 85
- Population Apoptotic (%) [7]: 70%
- Population Fragmented Nuclei (%) [7]: 5%
- Population Hoechst High Intensity Objects (%) [7]: 3%
- Population Mitochondria Different-Phenotype (%) [7]: 11%
- Population Mitotic Cells (%) [7]: 29%
- Population Normal (%) [7]: 96%
- Population Pyknosed Nuclei (%) [7]: 9%
- Population Tubulin-Different-Phenotype (%) [7]: 9%
- Total Cell Count [7]: 186
- Population Apoptotic (%) [8]: 42%
- Population Fragmented Nuclei (%) [8]: 9%
- Population Healthy Nuclei (%) [8]: 84%
- Population Hoechst High Intensity Objects (%) [8]: 8%
- Population Membrane Permeable-Phenotype (%) [8]: 20%
- Population Mitochondria Different-Phenotype (%) [8]: 23%
- Population Mitotic Cells (%) [8]: 57%
- Population Normal (%) [8]: 91%
- Population Pyknosed Nuclei (%) [8]: 5%
- Population Tubulin-Different-Phenotype (%) [8]: 19%
- Total Cell Count [8]: 135

— ChEMBL document CHEMBL4689842, “EUbOPEN Chemogenomics Library wave 1” (2021)
